RAD52 anneal inh – blocks human RAD52 DNA annealing | P43351 | recombinant RAD52 DNA annealing, FRET fluorescence | inhibition, % at 18.7 µM | 0.46% of 360,000 active;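 active means every replicate showing at least 50% inhibition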
Target sequence (P43351 whole entry, looked up): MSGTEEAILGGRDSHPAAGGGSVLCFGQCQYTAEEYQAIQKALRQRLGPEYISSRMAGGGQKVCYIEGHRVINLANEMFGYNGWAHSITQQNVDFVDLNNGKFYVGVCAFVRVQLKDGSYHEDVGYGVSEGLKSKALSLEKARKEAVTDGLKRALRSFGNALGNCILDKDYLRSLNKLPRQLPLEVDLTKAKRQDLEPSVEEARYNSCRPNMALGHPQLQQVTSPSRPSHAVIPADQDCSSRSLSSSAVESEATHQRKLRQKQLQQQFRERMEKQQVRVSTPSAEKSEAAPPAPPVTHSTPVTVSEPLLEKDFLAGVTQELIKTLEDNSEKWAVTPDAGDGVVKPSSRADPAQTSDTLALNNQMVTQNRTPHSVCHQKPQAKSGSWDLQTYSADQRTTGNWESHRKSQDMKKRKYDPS
GSIS activator – GLuc luminescence reporter in INS-1E cells, primary screen for activators of glucose-dependent secretion of insulin; INS-1E GLuc reporter insulin secretion, 2-3 h; activation, % at 16.6 µM; 0.61% of 370,000 active;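 active means lowest replicate activation of at least 40%, so every replicate reaches that level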
S100A4 MyoIIA – inhibitors of human S100A4 binding to myosin IIA peptide | P26447 | S100A4/TAMRA-MyoIIA peptide fluorescence polarization | inhibition, % at 10.7 µM | 0.14% of 360,000 active | AID 652163;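 active means mean inhibition of at least 70% across replicates, with every replicate also reaching that level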
Target sequence (P26447 whole entry, looked up): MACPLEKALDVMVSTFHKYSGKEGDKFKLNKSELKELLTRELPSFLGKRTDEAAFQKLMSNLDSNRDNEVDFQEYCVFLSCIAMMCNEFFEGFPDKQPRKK
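Material: human S100A4 monomer with TAMRA-labelled myosin IIA peptide; buffer or medium: HEPES pH 7.2 with CaCl2, KCl, NaCl, DTT, Triton; compound dosing: one concentration per compound; schedule: 5 min incubation before reading; benchmarks: neutral control DMSO, positive control TFP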
AF4-AF9 inh – blocks AF4 peptide binding to human AF9. AlphaScreen, biotin-AF4 peptide binding to FLAG-AF9. P42568. 0.47% of 350,000 active. AID 651704. inhibition, % at 10 µM;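 active means every replicate reaching a set inhibition limit, whatever the replicate mean, cut at about 25% in these data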
ERAP1 inh – blocks human ERAP1 aminopeptidase activity; Q9NZ08; recombinant ERAP1, Leu-AMC fluorescence, 60 min; inhibition, % at 10.7 µM; 0.15% of 340,000 active; AID 652197;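 active means mean replicate inhibition of at least 30%, or all replicates individually reaching that 30% level; inactive means mean below 30% and not every replicate reaching it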
Each line names hits and unclear results; the compound was inactive in the other large screens; ! = a repeat was not active. Compounds with a hit are over-represented: about 1.5% of the library has one in this group of screens.

CCOC(=O)c1[nH]c2ccc(OC)cc2c1NC(=O)/C=C/c1ccc2c(c1)OCO2	GSIS activator 66 (no result: RAD52 anneal inh, S100A4 MyoIIA, AF4-AF9 inh, ERAP1 inh)
Nc1ccc(C(=O)OCc2csc(-c3ccccc3)n2)cc1[N+](=O)[O-]	GSIS activator 46.1 (no result: RAD52 anneal inh, S100A4 MyoIIA, AF4-AF9 inh, ERAP1 inh)
CC1(C)OC1(C#N)c1ccccc1 (stereo not given)	none (no result: GSIS activator)
COc1ccc2c3c(n(C)c2c1)[C@@H](CO)N(Cc1ccc2c(c1)OCO2)CC31CCN(C(=O)C2CC2)CC1	none (no result: RAD52 anneal inh, S100A4 MyoIIA, ERAP1 inh)
CC(=O)OCCNc1cc(Sc2nc3ccccc3[nH]2)c2nonc2c1[N+](=O)[O-]	GSIS activator 121.2 (no result: RAD52 anneal inh, S100A4 MyoIIA, AF4-AF9 inh, ERAP1 inh)
CN(C)CCNC(=O)c1[nH]c(C(F)(F)F)nc1-c1ccccc1	none
C[C@@H]1CN([C@H](C)CO)C(=O)CCCn2nncc2CO[C@H]1CN(C)C(=O)Nc1ccnc(N2CCOCC2)c1	GSIS activator 44.8!
COc1ccc2c3c(n(C)c2c1)[C@H](CO)N(Cc1cccc(F)c1)CC31CCN(C)CC1	none (no result: RAD52 anneal inh, S100A4 MyoIIA, ERAP1 inh)
COc1ccc(-c2nc3cnccn3c2Nc2ccc3c(c2)OCO3)cc1	AF4-AF9 inh 27.7
Cc1ccc2c(c1)N(C(=O)CCC(=O)NCCCN1CCOCC1)CC(C)O2 (stereo not given)	none
Cc1ccc(S(=O)(=O)N2C[C@@H](O)COC[C@H]3O[C@H](CC(=O)NCC4CCCCC4)CC[C@@H]32)cc1	RAD52 anneal inh 82, AF4-AF9 inh 30
CC(C)NC(=O)Nc1ccc2c(c1)C(=O)N(C)C[C@H](C)[C@H](CN(C)C(=O)OC(C)(C)C)O2	none (no result: RAD52 anneal inh, S100A4 MyoIIA, AF4-AF9 inh, ERAP1 inh)
C[C@H](CO)N1C[C@H](C)[C@@H](CN(C)C(=O)Nc2ccc(N3CCN(C)CC3)cc2)OCc2cnnn2CCCC1=O	RAD52 anneal inh 54.7!
O=C(c1cc(-c2cccc(Cl)c2)nc2ccccc12)N1CCCC1	none
COc1ccc(Cl)cc1-c1cc(C(=O)N[C@H](C)c2ccccc2)[nH]n1	S100A4 MyoIIA 141
N#Cc1cccc(-c2ccc(C3[C@@H]4CN(Cc5cocn5)C[C@H]3N4)cc2)c1 (stereo not given in full)	RAD52 anneal inh 65.0
O=c1c2ccccc2ncn1-c1ccc(Cl)cc1Cl	none
CC(Oc1ccc2c(-c3ccccc3)cc(=O)oc2c1)C(=O)N[C@H](Cc1c[nH]c2ccccc12)C(=O)O (stereo not given in full)	none
Cc1ccc(S(=O)(=O)Nc2ccc3c(c2)C(=O)N([C@@H](C)CO)C[C@H](C)[C@H](CN(C)CC2CCCCC2)OCCCC[C@H](C)O3)cc1	none
O=C(NCCN1CCN(C(=O)c2ccccc2Cl)CC1)C(=O)NCc1ccccc1	GSIS activator 159.8
CC(c1nnc(SCC(=O)N(C)C2CCS(=O)(=O)C2)n1-c1ccccc1)N(C)C (stereo not given)	AF4-AF9 inh 33.6
CC(=O)N1c2ccc(S(=O)(=O)N3CCC(C(=O)Nc4ncccc4C)CC3)cc2CC1C (stereo not given)	S100A4 MyoIIA 86
C[C@@H]1CN([C@@H](C)CO)S(=O)(=O)c2ccc(/C=C/c3ccccc3)cc2O[C@H]1CN(C)Cc1cncnc1	none
Cc1noc(C)c1S(=O)(=O)N(C)C[C@H]1Oc2ccc(NC(=O)Nc3ccccc3)cc2C(=O)N([C@H](C)CO)C[C@@H]1C	none (no result: RAD52 anneal inh, S100A4 MyoIIA, AF4-AF9 inh, ERAP1 inh)
Cc1cc2ccccc2n1CCNC(=O)c1ccc(Br)o1	S100A4 MyoIIA 90
O=C(/C=C/c1ccc2c(c1)OCO2)Nc1c(C(=O)O)[nH]c2ccccc12	none
COC(=O)c1ccc2c(c1)NC(=O)C(N(CC(C)C)CC(C)C)S2 (stereo not given)	GSIS activator 45.8
CCCNC(=O)N1CC2(CN(C)C2)c2c(n(C)c3cc(OC)ccc23)[C@@H]1CO	none (no result: RAD52 anneal inh, S100A4 MyoIIA, AF4-AF9 inh, ERAP1 inh)
Cn1c(=O)c2c(nc3n2CCCN3CCc2ccccc2)n(C)c1=O	GSIS activator 48
COC(=O)c1cc(=O)n(Cc2ccc(F)cc2)c(=NCc2ccc(F)cc2)s1	none
O=c1c(C=Nc2ccc(Oc3ccccc3)cc2)c[nH]n1-c1cccc(Cl)n1	GSIS activator 107 (no result: RAD52 anneal inh, S100A4 MyoIIA, AF4-AF9 inh, ERAP1 inh)
CCCN1[C@H](CO)[C@H](c2ccc(-c3ccccc3F)cc2)[C@@H]1CNC(=O)C1CCC1	none (no result: RAD52 anneal inh, S100A4 MyoIIA, AF4-AF9 inh, ERAP1 inh)
COc1ccc2c3c([nH]c2c1)[C@@H](CO)N(Cc1ccccn1)CC31CCN(C(=O)c2ccccn2)CC1	none
CN1CCCC(OC(=O)c2ccc(C#N)cc2)C1 (stereo not given)	GSIS activator 57

Bioassay records as filed in PubChem.
